FXIIa inh – inhibitors of human coagulation factor XIIa. purified FXIIa, Boc-QGR-AMC fluorogenic substrate, 2 h. inhibition, % at 5 µM. P00748. actives 0.3% (n = 220,000). AID 800; in the data active = inhibition above about 40%;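 also: 0% = enzyme with no compound and 100% = blank without enzyme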
KLK5 inh – inhibitors of human kallikrein 5 | Q9Y337 | inhibition, % at 5 µM | recombinant hK5, fluorogenic AMC substrate cleavage | actives 0.59% (n = 210,000);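 active = inhibition of 40% or more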;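 also: 0% = enzyme controls without compound and 100% = no-enzyme blanks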
m-calpain inh – inhibitors of pig calpain II; AID 1236; purified calpain II, fluorogenic peptide substrate, 30 min; inhibition, % at 16 µM; actives 0.37% (n = 220,000);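 active = inhibition above about 50%, limit read from the data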
Thrombin inh – inhibitors of human thrombin; P00734; actives 0.26% (n = 220,000); alpha-thrombin, Boc-VPR-AMC fluorogenic substrate cleavage; inhibition, % at 5 µM;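 active = inhibition at or above 40%; inactive = inhibition below 40%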;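 also: 0% = enzyme with no compound and 100% = wells without enzyme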
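Test system: human alpha-thrombin; medium: pH 7.5 Tris-saline with Tween 20; times: reaction at room temperature; signal: AMC fluorescence at 355 nm excitation and 460 nm emission; also added: Boc-VPR-AMC substrate, 15 µM final; dosing: one concentration per compound, 5 µM, with 0.2% DMSO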
FXIa inh 1536 – factor XIa (human) inhibition; P03951; actives 0.14% (n = 220,000); inhibition, % at 5 µM; purified FXIa, Boc-Glu-Ala-Arg-AMC fluorogenic substrate;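 active = inhibition of at least 40%; inactive = inhibition below 40%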;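 also: fluorescence of freed AMC excited at 355 nm; 0% = enzyme without compound and 100% = no enzyme blank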
Target sequence (P03951 19-387 limits assumed): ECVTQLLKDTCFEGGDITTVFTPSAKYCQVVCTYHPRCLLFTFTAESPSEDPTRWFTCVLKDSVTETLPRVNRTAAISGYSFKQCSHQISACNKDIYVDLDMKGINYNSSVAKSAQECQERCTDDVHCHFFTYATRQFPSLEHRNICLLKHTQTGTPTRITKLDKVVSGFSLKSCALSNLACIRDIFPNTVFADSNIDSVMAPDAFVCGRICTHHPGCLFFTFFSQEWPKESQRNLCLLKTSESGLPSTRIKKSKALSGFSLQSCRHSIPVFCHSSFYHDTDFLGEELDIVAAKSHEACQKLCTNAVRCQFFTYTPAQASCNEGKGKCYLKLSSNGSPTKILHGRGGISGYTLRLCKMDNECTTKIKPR
Target sequence (P03951 388-625 limits assumed): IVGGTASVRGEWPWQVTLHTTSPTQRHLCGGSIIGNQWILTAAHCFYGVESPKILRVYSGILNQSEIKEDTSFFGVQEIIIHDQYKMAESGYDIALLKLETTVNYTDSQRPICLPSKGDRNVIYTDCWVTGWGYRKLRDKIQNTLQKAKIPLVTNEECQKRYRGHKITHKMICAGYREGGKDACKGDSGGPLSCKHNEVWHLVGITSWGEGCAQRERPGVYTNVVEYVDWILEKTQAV
* marks the source's active call; other numbers are inactive results; i = inactive; . = not tested or not shown; ! = a repeat was not active. Only some compounds are listed: those with a hit (about 1.4% of all), similar ones and a draw of the others.

SMILES	FXIIa inh	KLK5 inh	m-calpain inh	Thrombin inh	FXIa inh 1536
O=C(NC(=S)Nc1ccc(S(=O)(=O)Nc2nccs2)cc1)c1ccccc1	-2.2	-3.5	18.7	-6.4	-12.1
COCCNCC(=O)Nc1nc(C)cs1	101.9*	26.9	18.9	14.2	46.3*
CCCCCc1c(O)nc(SCCN2CCOCC2)[nH]c1=O	5.2	0.6	-7.2	-10.1	3.0
CCCCCn1c(=O)c(C(=O)OCC)c(O)c2ccccc21	3.7	-2.3	-9.6	-7.7	-5.9
Oc1ccc(Br)cc1C=Nc1ccc(Cl)cc1	6.7	-2.6	93.7*	-4.1	-1.3
CCOC(=O)c1cc(NC(=O)N2CCCc3ccccc32)c(C)nc1C	-2.3	4.7	29.0	-3.0	-11.2
N#Cc1c(N)nc2c(c1N)CC(=O)N2c1ccc(Cl)cc1	7.5	-9.5	-21.2	-1.7	-12.1
Cc1ccccc1NC(=O)C(=O)Nc1ccccc1C	6.5	2.2	9.3	-0.6	14.5
Cc1cc(C)cc(OCC(=O)Nc2ccc(N3CCCC3)cc2)c1	45.2*	5.5	8.1	1.8	15.9
CC(=O)N1CCC(N2CCN(c3ccccc3F)CC2)CC1	59.5*	7.0	4.3	1.1	32.5
Cc1cccc(NC(=O)Cc2coc3ccc4ccccc4c23)n1	12.6	4.0	2.5	-0.5	-1.0
Cc1cc(-c2nc3ncccc3o2)ccc1NC(=S)NC(=O)C(C)C	.	19.5	6.3	40.4*	37.1
N#CC1=C(N)NC(SCc2ccccc2)=C(C#N)C12CCCC2	19.4	45.2*	39.8	24.8	10.1
Cc1ccc(NC(=O)CN2C(=O)/C(=C3\SC(=S)N(C4CCS(=O)(=O)C4)C3=O)c3ccccc32)cc1 (configuration not stated)	0.6	2.1	66.9*	16.4	-4.0
O=C1C(c2ccccc2)SC(=Nc2ccccc2)N1S(=O)(=O)c1ccccc1 (configuration not stated)	1.6	-16.2	53.9*	-3.6	4.3
Cc1cc(C)n(-c2nnc(C)n2NS(=O)(=O)c2ccc(F)cc2)n1	71.5*	3.7	1.2	2.3	9.8
CCn1cc(C(=O)NCc2ccccc2OC)c(=O)c2cc(S(=O)(=O)N(C)C)ccc21	8.9	-0.5	-20.9	9.3	-4.4
CC(C)N(Cc1nc(-c2ccccc2)no1)C(=O)CCCN1C(=O)c2ccccc2C1=O	0.4	2.3	64.4*	-6.5	-2.0
COc1ccc(OCCCc2c(C)n[nH]c2C)cc1	-10.8	54.7*	18.5	24.8	-6.0
COc1cc(Cl)c(C)cc1NC(=O)CNC(C)c1ccccc1OC (configuration not stated)	1.3	-8.5	89.8*	-12.1	-4.8
Cc1ccccc1OCC(=O)Nc1sc(C(=O)Nc2cccc(C)c2C)c(C)c1C#N	12.8	45.4*	15.8	5.2	-0.9
COc1cccc(-n2nc(C(C)=O)c(=O)[nH]c2=O)c1	-2.6	-4.1	-0.2	-4.3	-0.8
O=C(NC(Cc1c[nH]c2ccccc12)c1nnc2n1CCCCC2)c1ccc(Cl)cc1 (configuration not stated)	23.4	47.6*	15.3	14.0	-0.6
O=C(COC(=O)c1cnc(Cl)c(Cl)c1)Nc1ccc(S(=O)(=O)N2CCCC2)cc1	4.1	-15.6	15.9	-6.5	-6.2
O=C(NCc1ccccc1)c1nc(-c2cccs2)no1	26.3	12.0	17.8	44.5*	27.3
SMILES	FXIIa inh	KLK5 inh	m-calpain inh	Thrombin inh	FXIa inh 1536
O=[N+]([O-])c1ccc(NCc2ccccc2)nc1	23.3	8.4	52.0*	20.6	11.3
CNc1nc(OCC#N)nc(N2CCCCC2)n1	2.6	-3.2	-29.0	2.8	-4.0
CCOC(=O)c1c(O)c2cc(Cl)ccc2n(CC)c1=O	50.3*	27.3	12.6	33.7	31.8
Cc1ccc(OCC(=O)Nn2c(C)nc3ccccc3c2=O)c(C(C)C)c1	10.9	0.4	-11.1	-2.9	5.2
O=C(COC(=O)c1ccccc1O)NCCCc1ccccc1	7.0	.	-4.4	-2.0	-0.1
CCC(=O)n1nc(-c2ccccc2)nc1NCc1ccccc1	9.4	-3.6	11.3	.	0.3
O=C(Cn1cnc2ccccc2c1=O)Nc1ccc(N2CCOCC2)cc1	8.6	0.2	-1.0	-0.5	0.8
Clc1cccc2sc(N3CCCC3)nc12	10.4	108.9*	25.6	12.4	8.4
CCOc1ccc(NC(=S)N(CCCN2CCOCC2)Cc2cn(C)c3ccccc23)cc1	7.6	-2.1	-11.1	1.9	2.2
O=[N+]([O-])c1ccc(Oc2cccc(F)c2)c2ccncc12	13.6	7.3	51.2*	3.5	2.9
COC(=O)C(C)N1CCC(=O)c2ccccc2S1(=O)=O (configuration not stated)	3.6	0.6	-4.0	-1.8	-1.7
COc1ccc(N(CC(=O)Nc2cccc(SC)c2)S(C)(=O)=O)cc1	2.6	-6.0	-10.5	1.4	-0.5
CCOc1ccc(OCC)c(NC(=O)CCS(=O)(=O)c2ccc(Br)s2)c1	5.0	-4.0	2.3	43.3*	-5.2
Cc1ccc(-c2nc(CS(=O)(=O)CC(=O)N3CCc4ccccc4C3)c(C)o2)cc1	50.9*	-0.6	13.4	-8.0	35.6
CCN(Cc1ccccc1)c1ccc(/C=N/NS(=O)(=O)c2ccc(C)c([N+](=O)[O-])c2)cc1	-2.9	-8.0	-16.7	-4.2	-3.5
O=C(Nc1ccccc1)c1ccccc1C(=O)N1CCCCC1	-6.5	-7.0	-20.2	-14.4	-3.4
CCCCn1c(-c2csc3c2CCC(C)C3)n[nH]c1=S (configuration not stated)	21.2	-21.9	66.4*	-2.8	-0.7
Cc1ccc(S(=O)(=O)Nn2c(C)nnc2-n2nc(C)cc2C)cc1	6.2	-0.1	-14.1	-4.7	3.8
COc1cc(NS(=O)(=O)c2ccc(NC(=S)NC(=O)c3ccco3)cc2)ncn1	2.4	-1.8	-14.0	-5.4	-4.4
Cc1ccc2c(C)c(C(=O)Nc3nnc(C)s3)oc2c1	40.0*	-1.8	-1.1	8.7	22.5
CCOCC(=O)Nc1ccc(S(=O)(=O)Nc2ncccn2)cc1	52.9*	1.4	19.1	0.9	24.8
CCOC(=O)Nc1ccc(=O)n(Cc2c(Cl)cccc2Cl)c1	16.3	-25.9	-75.5	0.8	8.4
COc1ccc(/C=N/NC(=O)c2sc3nc(C)cc(C)c3c2N)cc1	87.3*	48.0*	-52.9	41.6*	26.6
O=C1NN=C(c2ccc(Cl)cc2)CC1c1cccc(Br)c1 (configuration not stated)	2.0	-5.6	53.9*	3.4	-3.1
COc1cc(CN2CCN(c3ccccc3C)CC2)cc([N+](=O)[O-])c1O	10.4	-4.2	23.3	-1.6	16.6
O=C(Oc1ccc2c(=O)c(Oc3ccc4ccccc4c3)coc2c1)c1cccnc1	3.0	-5.4	-322.1	-4.5	0.2
Cc1cccc(OCC(=O)N/N=C/CC(C)c2ccccc2)c1C (configuration not stated)	15.2	-23.9	28.4	-6.1	6.2
CCc1nc2sccc2c(=O)[nH]1	23.1	55.9*	10.9	44.2*	31.9
